Measured values as given in paper PMC11656131 (Angewandte Chemie (International Ed. in English), 2024).
Entries after “also recorded” stand apart in the source; their conditions may differ.

Target: T1, CERT (Homo sapiens, UniProt Q9Y5P4)
T1 sequence (Q9Y5P4 1-598 isoform Q9Y5P4-2): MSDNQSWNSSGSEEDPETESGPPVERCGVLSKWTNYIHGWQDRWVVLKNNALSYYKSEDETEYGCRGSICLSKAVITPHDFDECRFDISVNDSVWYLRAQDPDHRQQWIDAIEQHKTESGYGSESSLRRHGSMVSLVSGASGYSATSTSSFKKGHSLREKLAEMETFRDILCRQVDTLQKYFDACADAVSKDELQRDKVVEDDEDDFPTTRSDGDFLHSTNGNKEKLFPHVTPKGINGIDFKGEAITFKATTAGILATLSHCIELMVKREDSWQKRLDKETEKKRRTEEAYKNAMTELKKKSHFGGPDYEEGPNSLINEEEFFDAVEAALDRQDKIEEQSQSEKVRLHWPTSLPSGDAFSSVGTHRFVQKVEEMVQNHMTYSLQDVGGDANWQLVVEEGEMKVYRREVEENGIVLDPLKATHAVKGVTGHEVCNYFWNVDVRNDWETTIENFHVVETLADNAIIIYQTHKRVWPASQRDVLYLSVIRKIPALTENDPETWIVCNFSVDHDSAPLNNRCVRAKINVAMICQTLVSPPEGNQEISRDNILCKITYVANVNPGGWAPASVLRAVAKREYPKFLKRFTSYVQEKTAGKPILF
Experiment: NanoBRET live-cell CERT assay
Assay type: cell-based
Conditions: cells pre-treated with SACLAC
In short: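 HeLa cells (or CERT-deficient HeLa) were transfected with NLuc fused N-terminally to full-length CERT, split into 96-well plates next day and incubated overnight. Nano-Glo Vivazine live-cell substrate was added, then NR-Cer acceptor (0.2 µM, or titrated) with test compound. mBRET was read relative to untreated (100% BRET). Library screen at 0.2 µM in single determination; dose-response in triplicate, Hill fit.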

CCCCCCCCCCCCCCC[C@@H](O)[C@H](CO)NC(=O)CCl [SACLAC]
mBRET after pre-treatment with acid ceramidase inhibitor: no effect on BRET efficiency; also recorded: only slightly elevated mBRET values
